Reference: ChEMBL document CHEMBL1139484, “Design, synthesis, and binding studies of new potent ligands of cannabinoid receptors” (J Med Chem, 2005)

How the values were obtained:
[1] = Inhibition of anandamide membrane transporter in RBL-2H3 cells assessed as [14C]anandamide uptake; type: cell-based, Rattus norvegicus
Method in brief: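 RBL-2H3 cells incubated with [14C]anandamide (4 µM) for 5 min at 37 °C, with or without varying inhibitor concentrations. Medium extracted with CHCl3/CH3OH (2:1); residual radioactivity taken as measure of uptake. IC50 from fit; mean of 3 experiments.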

[2] = biological target: T1, Fatty-acid amide hydrolase 1 (Rattus norvegicus, UniProt P97612); test: Inhibition of rat brain FAAH assessed as [14C]anandamide hydrolysis
T1 sequence (P97612 whole entry): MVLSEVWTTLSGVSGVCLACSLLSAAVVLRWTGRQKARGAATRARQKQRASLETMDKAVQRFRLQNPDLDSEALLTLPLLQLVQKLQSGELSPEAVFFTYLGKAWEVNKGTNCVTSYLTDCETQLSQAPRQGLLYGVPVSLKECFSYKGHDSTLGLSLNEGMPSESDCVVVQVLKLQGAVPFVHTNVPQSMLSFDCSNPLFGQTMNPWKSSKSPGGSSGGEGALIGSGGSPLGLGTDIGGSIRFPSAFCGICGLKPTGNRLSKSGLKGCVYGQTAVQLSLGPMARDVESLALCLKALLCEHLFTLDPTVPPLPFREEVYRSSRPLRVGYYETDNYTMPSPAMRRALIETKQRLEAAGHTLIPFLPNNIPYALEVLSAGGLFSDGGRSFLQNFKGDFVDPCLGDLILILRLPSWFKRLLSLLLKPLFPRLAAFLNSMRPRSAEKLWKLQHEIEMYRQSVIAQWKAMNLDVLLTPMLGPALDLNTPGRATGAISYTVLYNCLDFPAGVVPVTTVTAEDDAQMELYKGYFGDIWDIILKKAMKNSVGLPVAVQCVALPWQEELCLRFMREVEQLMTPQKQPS
Method in brief: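 Rat brain membranes incubated with [14C]anandamide (6 µM) and increasing compound concentrations in 50 mM Tris-HCl pH 9, 30 min, 37 °C. Mixture extracted with 2 volumes CHCl3/CH3OH (2:1); [14C]ethanolamine in aqueous phase counted by scintillation. IC50 reported; mean of 3 experiments.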

Cannabinoid receptor 1 = Cannabinoid receptor 1 (Homo sapiens, UniProt P21554); test: Displacement of [3H]CP-55940 from human CB1 receptor expressed in COS cells; type: cell-based
Cannabinoid receptor 2 = Cannabinoid receptor 2 (Homo sapiens, UniProt P34972); test: Displacement of [3H]CP-55940 from human CB2 receptor expressed in COS cells; type: cell-based
[3] = biological target: Cannabinoid receptor (Homo sapiens) (UniProt P34972+P21554); test: Selectivity for human CB2 receptor over human CB1 receptor; type: protein assay
Method in brief: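 Ratio of Ki values from [3H]CP-55,940 (0.5 nM) displacement on P2 membranes of COS cells transfected with human CB1 or CB2; Ki from IC50 by Cheng-Prusoff, mean of 3 experiments.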

Chain of Cannabinoid receptor 1 (P21554 whole entry): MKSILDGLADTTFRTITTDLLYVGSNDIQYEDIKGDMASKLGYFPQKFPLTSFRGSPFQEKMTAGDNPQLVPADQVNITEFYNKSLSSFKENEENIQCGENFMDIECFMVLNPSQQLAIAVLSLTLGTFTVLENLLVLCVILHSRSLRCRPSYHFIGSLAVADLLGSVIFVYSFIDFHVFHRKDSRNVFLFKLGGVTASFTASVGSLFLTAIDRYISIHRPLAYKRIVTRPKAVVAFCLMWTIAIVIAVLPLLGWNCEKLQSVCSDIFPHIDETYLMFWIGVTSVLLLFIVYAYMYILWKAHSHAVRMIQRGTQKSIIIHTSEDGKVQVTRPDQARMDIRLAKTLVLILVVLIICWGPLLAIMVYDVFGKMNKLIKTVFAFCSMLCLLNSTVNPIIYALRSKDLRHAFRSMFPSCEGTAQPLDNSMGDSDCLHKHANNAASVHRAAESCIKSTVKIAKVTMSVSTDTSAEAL
Chain of Cannabinoid receptor 2 (P34972 whole entry): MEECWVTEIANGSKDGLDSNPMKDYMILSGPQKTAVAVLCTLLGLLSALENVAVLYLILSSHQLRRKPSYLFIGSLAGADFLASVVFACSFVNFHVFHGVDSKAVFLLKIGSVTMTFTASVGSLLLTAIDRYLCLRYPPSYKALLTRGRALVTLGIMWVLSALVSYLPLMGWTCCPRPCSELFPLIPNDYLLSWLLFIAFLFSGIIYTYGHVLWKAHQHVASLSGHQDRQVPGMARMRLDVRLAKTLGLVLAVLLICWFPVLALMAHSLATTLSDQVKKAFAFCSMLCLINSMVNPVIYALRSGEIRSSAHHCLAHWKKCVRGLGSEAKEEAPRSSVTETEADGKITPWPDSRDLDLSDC
Chain of Cannabinoid receptor (Homo sapiens) (P21554 whole entry, looked up): as the sequence (P21554 whole entry) above
Chain of Cannabinoid receptor (Homo sapiens) (P34972 whole entry, looked up): as the sequence (P34972 whole entry) above

| SMILES | IC50 [1] | Ki (Cannabinoid receptor 1) | also measured |
| --- | --- | --- | --- |
| CCCCCCCCCCCCCCCc1cccc(OCCCCCC(=O)NCCO)c1 | > 25 µM | – | – |
| CCCCCc1cc(O)cc(OCCCCCCCCCCC(=O)NCCO)c1 | 25 µM | – | – |
| CCCCCCc1ccc(O)cc1OCCCCCCCCCCC(=O)NC1CC1 | 13 µM | – | IC50 [2]: > 25 µM |
| CCCCCc1cc(O)cc(OCCCCCCCCCCCCCCCC(=O)Nc2ccc(O)cc2)c1 | – | > 10 µM | – |
| CCCCCc1cc(O)cc(OCCCCCCCCCCCCCCCC(=O)NC2CC2)c1 | – | > 10 µM | – |
| CCCCCCc1ccc(O)cc1OCCCCCCCCCCC(=O)NCCO | > 25 µM | – | – |
| CCCCCCc1ccc(OCCCCCCCCCCC(=O)Nc2ccc(O)cc2)cc1O | > 25 µM | – | Ki (Cannabinoid receptor 2): > 10 µM |
| O=C(CCCCCCCCCCOc1cccc(O)c1)Nc1ccc(O)cc1 | – | – | Ki (Cannabinoid receptor 2): > 10 µM |
| O=C(CCCCCCCCCCCCCCCOc1cccc(O)c1)Nc1ccc(O)cc1 | – | – | Ki (Cannabinoid receptor 2): 10 µM |
| CCCCCCc1ccc(O)cc1OCCCCCCCCCCC(=O)Nc1ccc(O)cc1 | > 25 µM | – | – |
| O=C(CCCCCCCCCCOc1cccc(O)c1)NCCO | – | > 10 µM | – |
| O=C(CCCCCCCCCCOc1cccc(O)c1)NC1CC1 | – | > 10 µM | – |
| CCCCCCCCCCCCCCCc1cccc(OCCCCCC(=O)Nc2ccc(O)cc2)c1 | > 25 µM | – | – |
| O=C(CCCCCCCCCCCCCCCOc1cccc(O)c1)NCCO | – | > 10 µM | – |
| CCCCCCc1ccc(OCCCCCCCCCCC(=O)NC2CC2)cc1O | > 25 µM | > 10 µM | Selectivity ratio [3]: 26 |
| CCCCCCc1ccc(O)cc1OCCCCCC(=O)NCCO | – | – | Ki (Cannabinoid receptor 2): > 10 µM |
| CCCCCCc1ccc(OCCCCCCCCCCC(=O)NCCO)cc1O | – | > 10 µM | – |
| CCCCCc1cc(O)cc(OCCCCCCCCCCC(=O)NC2CC2)c1 | 17 µM | – | – |
| CCCCCCc1ccc(OCCCCCCCCCCCCCCCC(=O)Nc2ccc(O)cc2)cc1O | – | > 10 µM | – |
